Here are results for 13 compounds from ChEMBL document CHEMBL1150295, “Synthesis and receptor binding properties of 2beta-alkynyl and 2beta-(1,2,3-triazol)substituted 3beta-(substituted phenyl)tropane derivatives” (Bioorg Med Chem, 2008).

Experiment [1] can be described thus: Selectivity for dopamine transporter over norepinephrine transporter.
The target of experiment [2] is Sodium-dependent serotonin transporter (Homo sapiens, UniProt P31645). The experiment can be described thus: Displacement of [3H]paroxetine from serotonin transporter. For orientation: Loss of bound radioactivity is the signal in a displacement assay; it reports binding, not function.
Experiment [3] in a line: Selectivity for dopamine transporter over serotonin transporter.
In experiment [4] the target is Sodium-dependent noradrenaline transporter (Homo sapiens, UniProt P23975). Put plainly: Displacement of [3H]nisoxetine from norepinephrine transporter.
Experiment [5] addresses Sodium-dependent dopamine transporter (Homo sapiens, UniProt Q01959). The experiment can be described thus: Displacement of [3H]WIN-35428 from dopamine transporter. The procedure, abridged: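 Competitive radioligand binding at membrane dopamine transporter; 0.5 nM [3H]WIN35,428 final concentration. Mean ± standard error of three or four experiments, each in triplicate.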

Sequence of Sodium-dependent noradrenaline transporter (P23975 whole entry): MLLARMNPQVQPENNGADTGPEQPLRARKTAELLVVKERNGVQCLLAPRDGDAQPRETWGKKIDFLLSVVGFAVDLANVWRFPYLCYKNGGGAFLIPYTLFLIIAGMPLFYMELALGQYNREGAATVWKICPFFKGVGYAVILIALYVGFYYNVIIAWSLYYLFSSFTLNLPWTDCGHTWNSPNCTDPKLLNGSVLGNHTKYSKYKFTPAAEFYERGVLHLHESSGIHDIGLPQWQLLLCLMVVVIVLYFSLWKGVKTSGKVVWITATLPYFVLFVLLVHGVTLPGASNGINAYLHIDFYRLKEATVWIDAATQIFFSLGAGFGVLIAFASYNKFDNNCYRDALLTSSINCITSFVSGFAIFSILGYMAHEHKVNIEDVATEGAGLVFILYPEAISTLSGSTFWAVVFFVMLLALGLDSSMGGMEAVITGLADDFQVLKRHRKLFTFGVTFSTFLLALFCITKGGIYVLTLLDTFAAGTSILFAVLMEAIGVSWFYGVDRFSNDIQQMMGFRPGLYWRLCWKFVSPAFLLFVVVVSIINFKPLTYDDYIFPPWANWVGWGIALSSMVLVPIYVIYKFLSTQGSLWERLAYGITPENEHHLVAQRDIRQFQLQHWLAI
Sequence of Sodium-dependent dopamine transporter (Q01959 whole entry): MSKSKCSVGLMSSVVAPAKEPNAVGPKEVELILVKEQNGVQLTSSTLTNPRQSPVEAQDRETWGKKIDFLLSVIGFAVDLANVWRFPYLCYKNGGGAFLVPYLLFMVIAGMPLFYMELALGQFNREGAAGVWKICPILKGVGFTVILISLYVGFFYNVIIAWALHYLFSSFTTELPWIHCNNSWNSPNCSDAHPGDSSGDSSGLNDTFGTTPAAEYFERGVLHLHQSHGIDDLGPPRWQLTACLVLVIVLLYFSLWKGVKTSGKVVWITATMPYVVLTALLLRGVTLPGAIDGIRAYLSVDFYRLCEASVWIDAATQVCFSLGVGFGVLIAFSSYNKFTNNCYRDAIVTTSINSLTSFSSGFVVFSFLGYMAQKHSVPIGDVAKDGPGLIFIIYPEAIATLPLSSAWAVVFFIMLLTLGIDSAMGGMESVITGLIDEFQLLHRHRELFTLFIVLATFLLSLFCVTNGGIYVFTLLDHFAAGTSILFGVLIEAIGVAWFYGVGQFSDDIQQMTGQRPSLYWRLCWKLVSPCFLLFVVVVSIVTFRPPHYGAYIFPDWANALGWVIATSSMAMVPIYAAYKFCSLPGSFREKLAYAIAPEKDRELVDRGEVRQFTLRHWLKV
Sequence of Sodium-dependent serotonin transporter (P31645 whole entry): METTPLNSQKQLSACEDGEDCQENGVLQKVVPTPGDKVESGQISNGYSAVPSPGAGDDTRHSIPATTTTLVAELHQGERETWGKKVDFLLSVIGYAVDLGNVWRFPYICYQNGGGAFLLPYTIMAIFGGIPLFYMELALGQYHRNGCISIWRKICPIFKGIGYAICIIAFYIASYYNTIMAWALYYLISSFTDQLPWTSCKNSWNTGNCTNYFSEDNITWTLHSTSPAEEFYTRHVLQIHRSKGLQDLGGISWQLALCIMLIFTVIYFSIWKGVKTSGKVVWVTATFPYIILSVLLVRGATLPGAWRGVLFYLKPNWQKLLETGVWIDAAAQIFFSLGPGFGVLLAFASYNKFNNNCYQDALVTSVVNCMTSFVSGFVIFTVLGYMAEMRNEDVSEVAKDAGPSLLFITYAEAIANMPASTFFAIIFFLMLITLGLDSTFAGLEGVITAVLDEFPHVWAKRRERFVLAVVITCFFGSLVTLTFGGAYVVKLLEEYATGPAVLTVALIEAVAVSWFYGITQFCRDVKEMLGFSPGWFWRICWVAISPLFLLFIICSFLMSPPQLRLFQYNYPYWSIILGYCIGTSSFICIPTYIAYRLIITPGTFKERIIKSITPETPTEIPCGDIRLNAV

In general, Ki refers to the equilibrium dissociation constant of an inhibitor or competing ligand from its target. High values mean a looser hold on the target, low ones a stronger hold on the target. The IC50 is the point on the concentration scale where inhibition reaches its midpoint. Higher therefore signals a need for much substance. In the case of `CN1[C@H]2CC[C@@H]1[C@@H](C#Cc1ccc([N+](=O)[O-])cc1)[C@@H](c1ccc(Cl)cc1)C2`, the values for the Selectivity ratio in experiment [1] and in experiment [3] were 256 and 689, respectively. For the same compound, the Ki in experiment [2] came to 620 nM; in experiment [4], 230 nM. In experiment [5], this compound registered an IC50 of 0.9 nM.
Take `CN1[C@H]2CC[C@@H]1[C@H](C=C(Br)Br)[C@@H](c1ccc(Cl)cc1)C2`: the Ki in experiment [2] was determined as 76 nM; in experiment [4], 49 nM. In addition, in experiment [5], the IC50 was determined as 1.4 nM.
The like results for `CN1[C@H]2CC[C@@H]1[C@@H](C=C(Br)Br)[C@@H](c1ccc(Cl)cc1)C2` were, in that order, 7 nM, 3.5 nM and 0.32 nM.
In experiment [4], `COC(=O)[C@H]1[C@@H](c2ccccc2)C[C@@H]2CC[C@H]1N2C` registered a Ki of 556 nM. The compound further displayed an IC50 in experiment [5] of 23 nM.
With `CN1[C@H]2CC[C@@H]1[C@@H](C#Cc1ccc(N)cc1)[C@@H](c1ccc(Cl)cc1)C2`, the Ki in experiment [2] worked out at 19 nM; in experiment [4], 50 nM. Also, the IC50 in experiment [5] is 2.2 nM.
As to `CN1[C@H]2CC[C@@H]1[C@@H](c1cn(Cc3ccccc3)nn1)[C@@H](c1ccc(Cl)cc1)C2`, the figures for the Ki in experiment [2] and in experiment [4] were 161 nM and 2560 nM, respectively. In experiment [5], this compound returned an IC50 of 47 nM.
For `C#C[C@H]1[C@@H](c2ccc(C)cc2)C[C@@H]2CC[C@H]1N2C`, the Ki in experiment [2] was found to be 54 nM; in experiment [4], 150 nM. Besides, in experiment [5], the IC50 stood at 11 nM.
For `CN1[C@H]2CC[C@@H]1[C@@H](C#Cc1ccccc1)[C@@H](c1ccc(Cl)cc1)C2`, in that order: 81 nM, 14 nM and 0.8 nM.
In the case of `Cc1ccc([C@H]2C[C@@H]3CC[C@H]([C@H]2C#Cc2ccccc2)N3C)cc1`, the Ki in experiment [2] came out at 730 nM; in experiment [4], 31 nM. The same compound came in with an IC50 in experiment [5] of 0.8 nM.
Consider `Cc1ccc([C@H]2C[C@@H]3CC[C@H]([C@H]2C=C(Br)Br)N3C)cc1`, for which the figures for the Ki in experiment [2] and in experiment [4] were 39 nM and 3.4 nM, respectively. Moreover, in experiment [5], the IC50 stood at 0.23 nM.
The like results for `Cc1ccc([C@H]2C[C@@H]3CC[C@H]([C@@H]2C=C(Br)Br)N3C)cc1` were, in that order, 252 nM, 55 nM and 3.6 nM.
For `C#C[C@H]1[C@@H](c2ccc(Cl)cc2)C[C@@H]2CC[C@H]1N2C`, in that order: 18 nM, 75 nM and 3.6 nM.
For the compound `CN1[C@H]2CC[C@@H]1[C@@H](c1cn(CCN3CCCCC3)nn1)[C@@H](c1ccc(Cl)cc1)C2`, the Ki in experiment [2] was determined as 138 nM; in experiment [4], 430 nM. In experiment [5], this compound yielded an IC50 of 8 nM.
